Only some compounds are listed: those with a hit (about 2.6% of all), similar ones and a draw of the others.
NSD2 HMT inh – NSD2 histone methyltransferase inhibitors, primary screen, biochemical, AlphaScreen, single concentration, set 2; Histone-lysine N-methyltransferase NSD2 (Homo sapiens), O96028; NSD2 peptide methylation, 120 min; inhibition, % at 12.5 µM; 310,000 compounds, 0.54% hits; AID 743445, 2014; in the data active = inhibition above about 50%
UCH37 inh – inhibitors of human UCH37 deubiquitinase, primary screen, biochemical, Ub-AMC cleavage, fluorescence. purified proteasome/UCH37. inhibition, % (no concentration beside the values). 330,000 compounds, 0.33% hits. AID 588478, 2011;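 active = mean inhibition over replicate wells above about 20%, limit read from the data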;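 note: 0% = compound-free wells with enzyme and 100% = wells lacking proteasome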
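Signal – fluorescence, ex 355 nm, em 460 nm · System – Proteasome-bound UCH37 · Input – 0.15 nM proteasome as dispensed · Timing – 30 min preincubation with enzyme, 25 min cleavage at room temperature · Read-out basis – percent inhibition of cleavage signal versus uninhibited and no-proteasome wells · Medium – Tris-HCl pH 7.4 with ATP-MgCl2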
CASP6 VEID inh – human caspase-6 inhibitors, primary screen, biochemical, VEID-R110 fluorescence, single point, set 2; P55212; purified caspase-6, Z-VEID-R110 cleavage fluorescence; inhibition, % at 12.5 µM; 350,000 compounds, 0.53% hits;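 active = mean inhibition across replicates at least about 35%, with every replicate also reaching that limit, limit read from the data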;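 note: 0% = median of neutral control wells and 100% = no fluorescence left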
Target sequence (P55212 24-179 limits assumed): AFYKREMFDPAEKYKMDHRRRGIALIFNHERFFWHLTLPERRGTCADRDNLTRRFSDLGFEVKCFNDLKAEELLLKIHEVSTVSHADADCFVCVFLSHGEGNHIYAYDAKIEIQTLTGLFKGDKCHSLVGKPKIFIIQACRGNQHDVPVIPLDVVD
Target sequence (P55212 194-293 limits assumed): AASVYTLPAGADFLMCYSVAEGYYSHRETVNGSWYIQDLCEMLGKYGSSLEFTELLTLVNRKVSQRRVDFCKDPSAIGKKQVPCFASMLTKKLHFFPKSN
FGF22 binding – binders of human FGF22 protein, primary screen, FGF22 synaptogenesis inhibitor project, biophysical, thermal shift, single point. Fibroblast growth factor 22 (Homo sapiens), Q9HCT0. recombinant FGF22 thermal shift, SYPRO orange fluorescence; percent of sucrose octasulfate shift, DMSO zero. activity (Tm shift, normalised), % at 9.99 µM. 340,000 compounds, 1.5% hits. AID 651658, 2012;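 active = mean Tm shift, scaled 0 neutral to 100 positive control, at about 1.3% or above, every replicate too, limit read from the data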
Target sequence (Q9HCT0 whole entry, looked up): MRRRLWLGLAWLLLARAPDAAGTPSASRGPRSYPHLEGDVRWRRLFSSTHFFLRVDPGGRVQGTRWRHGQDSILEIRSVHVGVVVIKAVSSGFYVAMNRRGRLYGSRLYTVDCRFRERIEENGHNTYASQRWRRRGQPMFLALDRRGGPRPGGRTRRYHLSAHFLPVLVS
SIRT5 block – SIRT5 desuccinylase inhibitors, primary screen, biochemical, fluorescence imaging, single point, set 5; NAD-dependent protein deacylase sirtuin-5, mitochondrial (Homo sapiens), Q9NXA8; Purified SirT5, succinyl-peptide AMC, trypsin-coupled fluorescence; inhibition, % at 15 µM; 330,000 compounds, 1.1% hits; in the data active = inhibition above about 15%
Active calls of the source: *; . = no result given; ! = repeats disagree.

SMILES | NSD2 HMT inh | UCH37 inh | CASP6 VEID inh | FGF22 binding | SIRT5 block
C/C=C/c1ccc2c(c1)O[C@@H](CN(C)C(=O)c1ccccn1)[C@@H](C)CN([C@@H](C)CO)S2(=O)=O | . | . | 2 | 0 | 2
Cc1ccc(S(=O)(=O)N(C)C[C@@H]2OCCCC[C@H](C)Oc3ccc(NS(=O)(=O)c4ccc(Cl)cc4)cc3C(=O)N([C@H](C)CO)C[C@H]2C)cc1 | . | . | 2 | 0 | 21*
COc1ccccc1CN(C)C[C@@H]1OCc2ccccc2-c2c(n(C)c3ccccc23)C(=O)N([C@H](C)CO)C[C@@H]1C | . | . | 1 | 1 | 0
O=C(CCCCn1ccc(=O)[nH]c1=O)Nc1ccc(O)c(C(=O)O)c1 | -3 | -18 | -3 | 43* | .
CCS(=O)(=O)c1nc(S(=O)(=O)c2ccc(Cl)cc2)c(N2CCC3(CC2)OCCO3)s1 | 0 | 3 | 0 | 43* | -6
O=C(Nc1ccc(N2CCOCC2)c(F)c1)c1cccs1 | 0 | 5 | -1 | 0 | 2
Cc1ccccc1CN1CCN(Cc2ccc3cccc(F)c3n2)CC1CCO (stereo not given) | 1 | -1 | 2 | 0 | 36*
Cn1cccc1C=NNC(=O)c1cccs1 | . | 14 | . | . | .
C[C@@H]1CCCCO[C@@H](CN(C)S(=O)(=O)c2cccs2)[C@H](C)CN([C@H](C)CO)C(=O)c2cc(NC(=O)Nc3ccc(F)cc3)ccc2O1 | . | . | 0 | 0 | 17*
C=CCC[C@@H](CCCCC)OC(=O)/C=C/[C@H](O)[C@@H](O)C[C@H](O)CC=C | . | . | 2 | 0 | 16*
CS(=O)(=O)Nc1nnc(SCC(=O)Nc2cccc([N+](=O)[O-])c2)s1 | . | 5 | 1 | 43* | -5
OC[C@H]1[C@H](c2ccc(-c3ccc(F)cc3)cc2)[C@@H]2CN(CCC(F)(F)F)CCCCN12 | . | . | 0 | 0 | 3
NC(=O)CSc1nnc2ccc(-c3ccc(Cl)cc3)nn12 | . | -12 | -2 | . | -2
N#Cc1cnn(-c2cccc(Cl)c2)c1N | 2 | 5 | 3 | 43* | -8
O=C(CN1C(=O)S/C(=C\c2cccs2)C1=O)Nc1ccc(C(=O)O)c(O)c1 | 27 | 13 | 17 | 0 | 6
Cc1ccc2cccc(S(=O)(=O)N3CCCc4ccccc43)c2n1 | -1 | 3 | 1 | 43* | 0
CO[C@@H]1CN(C)C(=O)c2ccc(NC(=O)c3cnccn3)cc2OC[C@@H](C)NC[C@H]1C | . | . | -2 | 0 | 15*
Cc1onc(-c2ccccc2)c1C(=O)NN=Cc1c(F)cccc1Cl | . | 0 | . | . | .
O=C(CNS(=O)(=O)N1CCOCC1)N/N=C/c1cccnc1 | -7 | . | 2 | 44* | -2
COc1ccc(C=C2OC(=O)C(C(C)=O)=C2O)cc1 | 1 | . | 11 | 0 | 11
C[C@H](NC(=O)[C@H]1[C@H](CO)[C@H]2Cn3c(cccc3=O)[C@@H]1N2Cc1cccnc1)c1ccccc1 | . | . | 4 | 0 | 3
C[C@H](CO)N1C[C@H](C)[C@@H](CN(C)Cc2ccc(C(=O)O)cc2)Oc2ccc(NS(=O)(=O)c3ccc(Cl)cc3)cc2C1=O | . | . | 2 | 0 | 24*
C[C@@H]1CCCCO[C@H](CN(C)C(=O)Nc2cccc3ccccc23)[C@@H](C)CN([C@H](C)CO)C(=O)c2cc(NC(=O)Nc3cccc4ccccc34)ccc2O1 | . | . | -1 | 1.6* | 3
CO[C@H]1CN(C)C(=O)c2cc(NS(=O)(=O)c3cn(C)cn3)ccc2OC[C@@H](C)N(CCC(F)(F)F)C[C@H]1C | . | . | -3 | 0 | 5
OC1(C#CCCN2CCCCC2)c2ccccc2-c2ccccc21 | . | 1 | 1 | 44* | -7
SMILES | NSD2 HMT inh | UCH37 inh | CASP6 VEID inh | FGF22 binding | SIRT5 block
COc1ccccc1S(=O)(=O)N[C@H]1C=C[C@H](CC(=O)NCc2cccc(F)c2)O[C@@H]1CO | . | . | 0 | 0 | -3
O=C1NC(=O)C(=Cc2ccco2)S1 | 14 | 18 | 49* | 0 | .
C[C@H]1CN([C@@H](C)CO)C(=O)c2cc(C#CCN(C)C)cnc2O[C@@H]1CN(C)C(=O)NC1CCCCC1 | . | . | -24 | 0 | 5
C=C1c2cccc(O)c2C(O)=C2C(=O)[C@]3(O)C(O)=C(C(N)=O)C(=O)[C@@H](N(C)C)[C@@H]3[C@@H](O)[C@H]12 | . | 2 | 94* | 0 | .
CC(C)NC(C(=O)Nc1cc(Cl)cc(Cl)c1)c1ccccc1 (stereo not given) | 1 | -2 | . | . | .
CSCCC(NC(=O)c1ccc(C(C)(C)C)cc1)C(=O)O (stereo not given) | 5 | 1 | -2 | 44* | -5
CC(=NNC1=NCCN1)c1ccc(N)c([N+](=O)[O-])c1 | . | 4 | . | . | .
C[C@H](CO)N1C[C@H](C)[C@@H](CN(C)Cc2ccc(C(F)(F)F)cc2)Oc2ccc(NS(C)(=O)=O)cc2CC1=O | . | . | 1 | 0 | 16*
CC(C)OC(=O)CC1C(=O)NCCN1C(=S)NC(=O)c1ccccc1Cl (stereo not given) | 1 | 1 | 2 | 44* | -1
O=C(C[C@H]1CC[C@H]2[C@@H](COC[C@@H](O)CN2S(=O)(=O)c2ccccc2)O1)Nc1ccc(-c2ccccc2)cc1 | . | . | 1 | 0 | 18*
C[C@H]1CN([C@@H](C)CO)C(=O)CCCn2nncc2CO[C@@H]1CN(C)C(=O)Nc1ccccc1 | . | . | -5 | 0 | 28*
CCCNC(=O)N1C[C@@H](C)[C@@H](OC)CN(C)C(=O)c2cc(NC(=O)CC)ccc2OC[C@@H]1C | . | . | 0 | 0 | 0
COc1ccc(NC(=O)NN2CCN(C)CC2)cc1 | -1 | 6 | -2 | 0 | -1
C=CCC1=C/C(=C\c2c(N)n3nc(CC(=O)N4CCCC4)sc3nc2=O)C=C(OC)C1=O | 13 | 6 | 19 | 0 | 20*
NC(=O)CC(NC(=O)Cc1ccc(Br)cc1)c1ccc(NCc2ccc(F)cc2)c([N+](=O)[O-])c1 (stereo not given) | . | 4 | 0 | 44* | 5
Cc1ccccc1S(=O)(=O)NCC[C@@H]1CC[C@@H](NC(=O)C2CC2)[C@H](CO)O1 | . | . | -10 | 0 | 4
CC(=O)NC(c1cccs1)c1cc([N+](=O)[O-])c2cccnc2c1O (stereo not given) | 2 | 20* | 25 | 0 | 4
Oc1cccc2ccc(/C=C/c3ccccc3Cl)nc12 | -1 | -2 | 7 | 0 | -2
COc1ccccc1NC(=O)N1CCN(c2cccc(C(F)(F)F)c2)CC1 | -3 | 4 | 3 | . | 18*
CCOC(=O)C1(CCOc2ccccc2)CCN(CCCn2cccn2)CC1 | 0 | 1 | -3 | 43* | -3

High-throughput results: PubChem BioAssay, several laboratories
